Test results as given in ChEMBL document CHEMBL1147851, “Novel class of arylpiperazines containing N-acylated amino acids: their synthesis, 5-HT1A, 5-HT2A receptor affinity, and in vivo pharmacological evaluation” (Bioorg Med Chem, 2007).
Calls of active or inactive are those of the source. No cut-off for these calls is given here.

How the values were obtained:
[1] = biological target: T1, 5-hydroxytryptamine receptor 1A (Rattus norvegicus, UniProt P19327); assay: Displacement of [3H]8-OH-DPAT from serotonin 5HT1A receptor in rat brain hippocampus; assay type: tissue-based
T1 sequence (P19327 whole entry): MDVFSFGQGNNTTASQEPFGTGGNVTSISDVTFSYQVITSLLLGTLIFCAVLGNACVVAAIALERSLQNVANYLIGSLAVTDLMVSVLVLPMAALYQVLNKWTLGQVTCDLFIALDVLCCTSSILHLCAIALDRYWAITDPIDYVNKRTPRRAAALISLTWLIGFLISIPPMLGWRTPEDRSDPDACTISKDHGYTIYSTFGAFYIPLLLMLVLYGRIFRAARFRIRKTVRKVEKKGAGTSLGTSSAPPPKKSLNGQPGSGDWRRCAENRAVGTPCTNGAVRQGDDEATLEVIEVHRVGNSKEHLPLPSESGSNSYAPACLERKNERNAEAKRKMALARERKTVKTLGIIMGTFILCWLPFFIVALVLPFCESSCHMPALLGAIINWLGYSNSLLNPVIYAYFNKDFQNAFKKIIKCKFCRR
How it was run: (§1)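 Full competition binding with 8–10 drug concentrations (10^-10–10^-3 M), each in triplicate. Ki was derived from at least three experiments.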

[2] = biological target: 5-hydroxytryptamine receptor 2A (Rattus norvegicus, UniProt P14842); assay: Displacement of [3H]ketanserin from serotonin 5HT2A receptor in rat brain cortex; assay type: tissue-based; how it was run: as §1
D(2) dopamine receptor = D(2) dopamine receptor (Rattus norvegicus, UniProt P61169); assay: Displacement of [3H]spiperone from dopaminergic D2 receptor in rat striatal membrane; assay type: cell membranes, Striatum
How it was run: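 Rat striatal membranes incubated with [3H]spiperone, with 50 nM ketanserin added to block 5-HT2A sites. Nonspecific binding was defined with 5 μM (±)-butaclamol. Incubation 30 min at 37 °C, stopped by vacuum filtration, washed with 50 mM potassium phosphate pH 7.4, counted by liquid scintillation. Estimated Ki (Cheng–Prusoff) came from two concentrations (0.1, 1 μM) in triplicate, three experiments.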

Mus musculus [3] = organism: Mus musculus; assay: Decrease in body temperature in Albino Swiss mouse
Mus musculus [4] = assay: Antidepressant-like activity in Swiss Albino mouse at 10 mg/kg by forced swimming test; assay type: functional
How it was run: (§2)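 Porsolt forced swim in male Albino Swiss mice, agents given ip (1% Tween 80 suspension) 30 min beforehand. Mice were placed in a cylinder 10 cm wide holding 6 cm of water at 23–25 °C for 6 min. Floating immobility was timed over the last 4 min. n = 9-10 per group; ANOVA with Dunnett's test.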

Mus musculus [5] = assay: Antidepressant-like activity in Swiss Albino mouse at 20 mg/kg by forced swimming test; assay type: functional; how it was run: as §2
Mus musculus [6] = assay: Antidepressant-like activity in C57BL/6J mouse at 5 mg/kg by tail suspension test; assay type: functional
Mus musculus [7] = assay: Antidepressant-like activity in C57BL/6J mouse at 10 mg/kg by tail suspension test; assay type: functional
How it was run: (§3)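 Tail suspension in male C57BL/6J mice (22–23 g), dosed ip in 1% Tween 80 suspension 30 min before the test. Each mouse hung by adhesive tape about 1 cm from the tail tip, 75 cm above the floor. Total immobility, meaning no limb or body movement except breathing, was scored manually over 6 min. n = 9-10 per group; one-way ANOVA then Dunnett's test.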

Mus musculus [8] = assay: Antidepressant-like activity in C57BL/6J mouse at 20 mg/kg by tail suspension test; assay type: functional; how it was run: as §3
Mus musculus [9] = assay: Anxiolytic-like activity in Swiss Albino mouse at 5 mg/kg by four plate test; assay type: functional
How it was run: (§4)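 Four-plate test in male Albino Swiss mice, dosed ip 30 or 60 min before testing. After 15 s of exploration, each plate-to-plate crossing triggered a 0.5 s, 120 V floor shock, with no new shock for the next 3 s. Punished crossings were counted over 60 s. n = 10 per group; ANOVA with Dunnett's test.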

Mus musculus [10] = assay: Anxiolytic-like activity in Swiss Albino mouse at 10 mg/kg by four plate test; assay type: functional; how it was run: as §4
Mus musculus [11] = assay: Anxiolytic-like activity in Swiss Albino mouse at 20 mg/kg by four plate test; assay type: functional; how it was run: as §4
[12] = biological target: T2, 5-hydroxytryptamine receptor 1A (Mus musculus) (UniProt Q64264); assay: Antagonist activity at 5-HT1A receptor in Swiss Albino mouse assessed as decrease in 8-OH-DPAT induced body temperature; assay type: functional
T2 sequence (whole entry): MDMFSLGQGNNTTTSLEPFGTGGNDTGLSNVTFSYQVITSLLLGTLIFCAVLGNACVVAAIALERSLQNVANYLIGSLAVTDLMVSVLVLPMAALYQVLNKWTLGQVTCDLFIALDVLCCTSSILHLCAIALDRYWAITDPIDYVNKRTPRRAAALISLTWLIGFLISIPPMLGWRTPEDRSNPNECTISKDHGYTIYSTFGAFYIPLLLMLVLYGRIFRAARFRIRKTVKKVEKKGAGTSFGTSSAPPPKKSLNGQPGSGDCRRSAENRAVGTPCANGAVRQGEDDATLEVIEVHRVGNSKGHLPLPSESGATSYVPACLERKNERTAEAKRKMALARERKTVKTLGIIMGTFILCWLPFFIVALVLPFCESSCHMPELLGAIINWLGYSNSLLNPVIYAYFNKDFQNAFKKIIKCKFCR
How it was run: (§5)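 Male Albino Swiss mice. 8-OH-DPAT 5 mg/kg sc induced hypothermia. Test agents were suspended in 1% aqueous Tween 80 and given ip 45 min before 8-OH-DPAT. Rectal temperature was taken 15, 30, 45 and 60 min after 8-OH-DPAT and expressed as change (Δt) from basal temperature. Six to ten animals per dose.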

[13] = biological target: T2, 5-hydroxytryptamine receptor 1A (Mus musculus); assay: Activity at 5HT1A receptor in Swiss Albino mouse assessed as decrease in 8-OH-DPAT induced body temperature; assay type: functional; settings: filed as agonist; how it was run: as §5
Mus musculus [14] = assay: Anxiolytic-like activity in Swiss Albino mouse at 2.5 mg/kg by four plate test; assay type: functional
How it was run: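 Male Albino Swiss mice (24–28 g), each used once, 10 per dose group. Dosing ip at 10 mL/kg, 30 or 60 min before testing depending on agent; tested compounds given as suspensions in 1% aqueous Tween 80. Four-metal-plate floor; 15 s exploration, then each plate-to-plate crossing shocked (120 V, 0.5 s), no new shock for 3 s if still running. Punished crossings counted over 60 s; one-way ANOVA, Dunnett's test.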

Mus musculus [15] = assay: Antidepressant-like activity in Swiss Albino mouse at 2.5 mg/kg by forced swimming test; assay type: functional; how it was run: as §2
Mus musculus [16] = assay: Antidepressant-like activity in Swiss Albino mouse at 5 mg/kg by forced swimming test; assay type: functional; how it was run: as §2
Mus musculus [17] = organism: Mus musculus; assay: Reduction in spontaneous locomotor activity in Swiss Albino mouse; assay type: functional, organism-based
How it was run: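 Male Albino Swiss mice dosed ip were placed singly in photoresistor actometers (24 cm diameter, two light beams). Beam crossings were counted over the first 6 min and over a 30-min session. ANOVA with Dunnett's test.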

Mus musculus [18] = organism: Mus musculus; assay: Effect on body temperature in Swiss Albino mouse; assay type: functional, organism-based
How it was run: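 Male Albino Swiss mice received the agent alone ip as a suspension in 1% aqueous Tween 80. Rectal body temperature was read at 30, 60, 90 and 120 min after dosing and expressed as Δt from the basal value taken at the start. Six to ten animals per dose.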

Mus musculus [19] = organism: Mus musculus; assay: Decrease in body temperature in C57BL/6J mouse; assay type: functional, organism-based

Sequence of 5-hydroxytryptamine receptor 2A (P14842 whole entry): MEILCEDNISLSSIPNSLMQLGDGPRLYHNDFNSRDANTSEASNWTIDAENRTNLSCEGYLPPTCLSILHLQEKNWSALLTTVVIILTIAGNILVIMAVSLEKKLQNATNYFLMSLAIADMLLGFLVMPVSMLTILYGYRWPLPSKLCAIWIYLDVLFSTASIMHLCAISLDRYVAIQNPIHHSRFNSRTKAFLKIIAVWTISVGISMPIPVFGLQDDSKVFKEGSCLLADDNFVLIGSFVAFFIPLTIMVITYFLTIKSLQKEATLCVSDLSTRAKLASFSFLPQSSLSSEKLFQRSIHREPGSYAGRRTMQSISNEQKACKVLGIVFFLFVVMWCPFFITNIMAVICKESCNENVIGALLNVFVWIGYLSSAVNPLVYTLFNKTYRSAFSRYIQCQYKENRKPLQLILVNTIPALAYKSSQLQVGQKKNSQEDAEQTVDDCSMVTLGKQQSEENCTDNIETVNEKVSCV
Sequence of D(2) dopamine receptor (P61169 whole entry): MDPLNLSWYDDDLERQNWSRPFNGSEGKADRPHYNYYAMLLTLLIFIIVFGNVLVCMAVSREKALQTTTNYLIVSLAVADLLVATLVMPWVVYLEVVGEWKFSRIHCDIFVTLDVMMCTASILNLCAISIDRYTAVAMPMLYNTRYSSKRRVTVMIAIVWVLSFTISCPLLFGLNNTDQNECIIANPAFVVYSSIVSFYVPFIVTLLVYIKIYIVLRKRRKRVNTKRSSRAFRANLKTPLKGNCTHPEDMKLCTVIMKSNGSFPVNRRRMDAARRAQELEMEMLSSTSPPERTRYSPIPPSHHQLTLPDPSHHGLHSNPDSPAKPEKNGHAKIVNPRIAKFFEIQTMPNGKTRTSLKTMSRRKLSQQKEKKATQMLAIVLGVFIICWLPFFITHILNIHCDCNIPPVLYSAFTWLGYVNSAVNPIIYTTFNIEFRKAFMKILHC

Q: Which results are given for COc1ccccc1N1CCN(CCCCN2C(=O)C[C@H](NC(=O)CC3CC4CCC3C4)C2=O)CC1 (stereo not given in full)?
A: Ki [1]: 9 nM; Ki [2]: 47 nM; Ki (D(2) dopamine receptor): 880 nM; Activity (Mus musculus [3]): Active

Q: Which Activity (Mus musculus [4]) does the source give for CN(C)CCCN1c2ccccc2CCc2ccccc21 [IMIPRAMINE] here?
A: 149.1 s

Q: What about the Activity (Mus musculus [5]) of the same molecule?
A: 107.8 s

Q: And the Activity (Mus musculus [6])?
A: 147.4 s

Q: And the Activity (Mus musculus [7])?
A: 102.5 s

Q: What about the Activity (Mus musculus [8]) of the same molecule?
A: 90.2 s

Q: What does the source list for COc1ccccc1N1CCN(CCCCN2C(=O)C[C@H](NC(=O)C34CC5CC(CC(C5)C3)C4)C2=O)CC1?
A: Ki [1]: 4 nM; Ki [2]: 173 nM; Ki (D(2) dopamine receptor): 1780 nM; Activity (Mus musculus [3]): Active

Q: For O=C1C[C@H](NC(=O)C23CC4CC(CC(C4)C2)C3)C(=O)N1CCCCN1CCN(c2cccc(Cl)c2)CC1, which Ki [1] is on record?
A: 47 nM

Q: What about the Ki [2] of the same molecule?
A: 25 nM

Q: What about the Ki (D(2) dopamine receptor) of the same molecule?
A: 21200 nM

Q: And the Activity (Mus musculus [9])?
A: 4.6

Q: And the Activity (Mus musculus [10])?
A: 5.1

Q: What about the Activity (Mus musculus [11]) of the same molecule?
A: 5.6

Q: What about the Activity [12] of the same molecule?
A: Active

Q: With COc1ccccc1N1CCN(CCCCN2C(=O)C[C@H](NC(=O)C3CCCCC3)C2=O)CC1 as the molecule, how does the Ki [1] read?
A: 19 nM

Q: And the Ki [2]?
A: 183 nM

Q: What about the Ki (D(2) dopamine receptor) of the same molecule?
A: 2080 nM

Q: What about the Activity [13] of the same molecule?
A: Agonist

Q: What about the Activity (Mus musculus [14]) of the same molecule?
A: 4.7

Q: What about the Activity (Mus musculus [9]) of the same molecule?
A: 6.6

Q: What about the Activity (Mus musculus [10]) of the same molecule?
A: 7

Q: And the Activity (Mus musculus [11])?
A: 7.5

Q: What about the Activity (Mus musculus [15]) of the same molecule?
A: 131.6 s

Q: And the Activity (Mus musculus [16])?
A: 110 s

Q: What about the Activity (Mus musculus [4]) of the same molecule?
A: 102 s

Q: And the Activity (Mus musculus [5])?
A: 128.1 s

Q: And the Activity (Mus musculus [6])?
A: 147.9 s

Q: What about the Activity (Mus musculus [7]) of the same molecule?
A: 129.1 s

Q: And the Activity (Mus musculus [8])?
A: 116.1 s

Q: What about the Activity (Mus musculus [17]) of the same molecule?
A: inactive

Q: With COc1ccccc1N1CCN(CCCCN2C(=O)CCC2=O)CC1 as the molecule, how does the Ki [2] read?
A: 1510 nM

Q: And the Ki (D(2) dopamine receptor)?
A: 490 nM

Q: How did the Ki [1] turn out when O=C1CCC(=O)N1CCCCN1CCN(c2cccc(Cl)c2)CC1 was run?
A: 32 nM

Q: What about the Ki [2] of the same molecule?
A: 121 nM

Q: What about the Ki (D(2) dopamine receptor) of the same molecule?
A: 7800 nM

Q: How did the Ki [1] turn out when O=C(N[C@H]1CC(=O)N(CCCCN2CCN(c3cccc(Cl)c3)CC2)C1=O)C1CCCC1 was run?
A: 28 nM

Q: What about the Ki [2] of the same molecule?
A: 47 nM

Q: What about the Ki (D(2) dopamine receptor) of the same molecule?
A: 12400 nM

Q: What about the Activity (Mus musculus [3]) of the same molecule?
A: Active

Q: With O=C(N[C@H]1CC(=O)N(CCCCN2CCN(c3cccc(Cl)c3)CC2)C1=O)C1CCCCC1 as the molecule, how does the Ki [1] read?
A: 26 nM

Q: What about the Ki [2] of the same molecule?
A: 6.51 nM

Q: And the Ki (D(2) dopamine receptor)?
A: 2130 nM

Q: And the Activity (Mus musculus [18])?
A: inactive

Q: Which Ki [1] does the source give for O=C(CC1CC2CCC1C2)N[C@H]1CC(=O)N(CCCCN2CCN(c3cccc(Cl)c3)CC2)C1=O (stereo not given in full) here?
A: 21 nM

Q: And the Ki [2]?
A: 4.2 nM

Q: And the Ki (D(2) dopamine receptor)?
A: 776 nM

Q: And the Activity (Mus musculus [18])?
A: inactive

Q: Which Ki [1] does the source give for COc1ccccc1N1CCN(CCCCN2C(=O)C[C@H](NC(=O)C3CCCC3)C2=O)CC1 here?
A: 23 nM

Q: And the Ki [2]?
A: 480 nM

Q: And the Ki (D(2) dopamine receptor)?
A: 905 nM

Q: What about the Activity [13] of the same molecule?
A: Agonist

Q: What about the Activity (Mus musculus [9]) of the same molecule?
A: 3.4

Q: What about the Activity (Mus musculus [10]) of the same molecule?
A: 5.2

Q: And the Activity (Mus musculus [11])?
A: 6

Q: And the Activity (Mus musculus [16])?
A: 133.4 s

Q: And the Activity (Mus musculus [4])?
A: 123.3 s

Q: And the Activity (Mus musculus [5])?
A: 103 s

Q: What about the Activity (Mus musculus [17]) of the same molecule?
A: Active

Q: What does the source list for CN1C(=O)CN=C(c2ccccc2)c2cc(Cl)ccc21 [DIAZEPAM]?
A: Activity (Mus musculus [14]): 6.8; Activity (Mus musculus [9]): 6.7

Q: With COc1ccccc1N1CCN(CCCCNC(=O)[C@@H]2CCCN2C(=O)C2CCCCC2)CC1 as the molecule, how does the Activity (Mus musculus [19]) read?
A: Active

Q: And the Ki [1]?
A: 19 nM

Q: What about the Ki [2] of the same molecule?
A: 990 nM

Q: And the Ki (D(2) dopamine receptor)?
A: 3590 nM
